Assay [1] concerns Nucleic Acid. Briefly: Evaluated for photo-cross-linking of DNA. It is filed as functional. In short, it runs like this:
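Sonicated calf thymus DNA (200 µg) plus psoralen 0.1–100 µg/mL in 10 mM Tris-HCl, 1 mM EDTA, pH 7.0. Irradiated 30 min (~365 nm, 24 kJ/m2), heated 100 °C 5 min, ice-cooled. Double- vs single-stranded DNA resolved on hydroxylapatite with 50–500 mM phosphate gradient. The concentration giving 50% cross-linked DNA is expressed relative to 8-MOP.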

Assay [2] concerns Tetrahymena thermophila. As to the kind of experiment: Evaluated in vitro for phototoxic effect on ciliate Tetrahymena thermophila cells. It is filed as functional.
The subject of assay [3] is Tetrahymena thermophila. Briefly: Evaluated for DNA photo-cross-linking in Tetrahymena thermophila and relative cross-linking affinity measured by the alkaline elution technique. It is filed as functional. Put shortly:
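Tetrahymena thermophila ~2×10^5 cells prelabelled with [3H]thymidine; phototreated with psoralen in 10 mM Tris-HCl pH 7.4 at ~365 nm. Interstrand cross-links are measured by alkaline elution: cells lysed on 2-µm filter (0.2% Sarcosyl, 2 M NaCl, 40 mM EDTA, pH 10), eluted at pH 12.2. Efficiency relative to 8-MOP is taken from concentrations giving similar elution retardation.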

For assay [4], the system named is NHIK3025. As to the kind of experiment: Evaluated in vitro for phototoxic effect on human cell line NHIK 3025, assay performed using threefold dilution and result reported by one dilution step. The assay is classed as functional.
Assay [5] concerns NHIK3025. As to the kind of experiment: Evaluated for DNA. photo-cross-linking in cell line NHIK 3025 cross-linking affinity measured by alkaline elution technique. It is filed as functional, Homo sapiens. Put shortly:
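NHIK 3025 cells (~10^6) labelled 16 h with [3H]thymidine (1 µCi/mL). Psoralen in PBS at 1–90 µg/mL, 10-min equilibration, then irradiation 0.8 J/cm2 at ~365 nm. Cells trypsinized and lysed on 2-µm filter (0.2% Sarcosyl, 2 M NaCl, 40 mM EDTA, pH 10), then eluted at pH 12.2. Relative efficiency vs 8-MOP is read from concentrations giving similar elution retardation.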

For assay [6], the system named is Mus musculus. Briefly: Evaluated in vivo for its photosensitization activity, against increase in skin thickness relative to that of 8-MOP. It is filed as functional. Set-up: unit: % of 8-MOP. In short, it runs like this: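 Female hairless Hr/Hr mice, 4–6 weeks, 5–28 per group. Compound given ip at 0.6, 6 or 60 mg/kg (reported at 6 mg/kg). UVA from four TL20W/09 tubes after 5 min–2 h, 4 J cm-1 as printed. Skin-fold thickness measured by caliper 24 h post-irradiation, expressed relative to 8-MOP (=100%).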

Take `O=c1ccc2cc3ccoc3c(OCCO)c2o1`: the Photo-cross-linking of DNA in assay [1] came to 1.
`COc1c2occc2c(COCCC[N+](C)(C)C)c2ccc(=O)oc12.[Br-]`: the Photo-cross-linking of DNA in assay [1] was found to be 0.1. The Phototoxic effect is given as below 0.3 in assay [2] and 3 in assay [4]. The compound further registered a DNA photo-crosslinking in assay [3] of 4. The DNA crosslinking in assay [5] came to 1.
As for `COc1c2occc2c(CN(C(C)C)C(C)C)c2ccc(=O)oc12.Cl`, the Photosensitization in assay [6] is 87. Moreover, the Photo-cross-linking of DNA in assay [1] was determined as 0.15. In addition, the Phototoxic effect in assay [2] turned out to be 10; in assay [4], 2. The DNA crosslinking in assay [5] was 12.
Take `COc1c2occc2c(COCCCO)c2ccc(=O)oc12`: in assay [1], the Photo-cross-linking of DNA was below 0.07.
For the compound `COc1c2occc2c(C[N+](C)(C)C)c2ccc(=O)oc12.[Cl-]`, in assay [6], the Photosensitization is reported as 140. The compound further had a Photo-cross-linking of DNA in assay [1] of 0.1. The values for the Phototoxic effect in assay [2] and in assay [4] were 0.3 and 1, respectively. The compound also came in with a DNA photo-crosslinking in assay [3] of 2. Also, the DNA crosslinking in assay [5] turned out to be 3.
For `COc1c2occc2c(CN2CCN(C)CC2)c2ccc(=O)oc12.Cl`, the Photosensitization in assay [6] amounted to 325. Moreover, in assay [1], the Photo-cross-linking of DNA came out at 0.2. The results for the Phototoxic effect in assay [2] and in assay [4] were 10 and 5, respectively. Besides, the DNA crosslinking in assay [5] is recorded as 9.
With `COc1c2occc2c(CN2CCCCC2)c2ccc(=O)oc12.Cl`, the Photosensitization in assay [6] came out at 238. In assay [1], the Photo-cross-linking of DNA stood at 0.3. The DNA photo-crosslinking in assay [3] was found to be 8. This compound also gave a Phototoxic effect in assay [4] of 3. This compound showed a DNA crosslinking in assay [5] of 19.
Consider `COc1c2occc2c(CN2CCOCC2)c2ccc(=O)oc12.Cl`, for which the Photosensitization in assay [6] is listed as 154. In assay [1], this compound displayed a Photo-cross-linking of DNA of 0.1. Also, the Phototoxic effect in assay [2] and in assay [4] was 0.3 throughout. For the same compound, the DNA photo-crosslinking in assay [3] is 6. Further, the DNA crosslinking in assay [5] is below 1.
Consider `COc1c2occc2c(CN(C)CCO)c2ccc(=O)oc12.Cl`, for which the Photosensitization in assay [6] is given as 306. The same compound gave a Photo-cross-linking of DNA in assay [1] of 0.5. For the same compound, the Phototoxic effect was 3 in assay [2] and 2 in assay [4]. Also, the DNA crosslinking in assay [5] is 15.
Take `COc1c2occc2cc2ccc(=O)oc12` [METHOXSALEN]: the Photosensitization in assay [6] is 100. This compound displayed a Photo-cross-linking of DNA in assay [1] of 1. For the same compound, the Phototoxic effect in assay [2] and in assay [4] was 100 in each case. The same compound showed a DNA photo-crosslinking in assay [3] of 100. This compound also displayed a DNA crosslinking in assay [5] of 100.
As to `CN1CC[N+](C)(CCCOc2c3occc3cc3ccc(=O)oc23)CC1.[Br-]`, the Photosensitization in assay [6] amounted to 463. Moreover, the Photo-cross-linking of DNA in assay [1] stood at 2.5. Also, the Phototoxic effect in assay [2] and in assay [4] was 10 throughout. This compound also registered a DNA photo-crosslinking in assay [3] of 2. The compound also came in with a DNA crosslinking in assay [5] of 7.
`COCc1c2ccoc2c(OC)c2oc(=O)ccc12` had a Photo-cross-linking of DNA in assay [1] of 0.04.
`COc1c2occc2c(CN)c2ccc(=O)oc12.Cl`: the Photosensitization in assay [6] stood at 172. Besides, in assay [1], the Photo-cross-linking of DNA is 2.1. For the same compound, the Phototoxic effect in assay [2] is 5; in assay [4] it was 1. Further, the DNA photo-crosslinking in assay [3] came to 3. The compound also registered a DNA crosslinking in assay [5] of 8.
For `COc1c2occc2c(CO)c2ccc(=O)oc12`, in assay [1], the Photo-cross-linking of DNA turned out to be 0.07.
For `COc1c2occc2c(CN(C)C)c2ccc(=O)oc12.Cl`, the Photosensitization in assay [6] is on record as 194. Besides, the Photo-cross-linking of DNA in assay [1] was determined as 0.6. Besides, the results for the Phototoxic effect in assay [2] and in assay [4] were 15 and 7, respectively. Further, in assay [3], the DNA photo-crosslinking came out at 14. Further, the DNA crosslinking in assay [5] amounted to 24.
In the case of `C[N+](C)(C)CCCOc1c2occc2cc2ccc(=O)oc12.[Br-]`, the Photosensitization in assay [6] is recorded as 477. The Photo-cross-linking of DNA in assay [1] was found to be 1.1. Besides, the results for the Phototoxic effect in assay [2] and in assay [4] were 3 and 15, respectively. The same compound came in with a DNA photo-crosslinking in assay [3] of 5. Besides, the DNA crosslinking in assay [5] stood at 3.
In the case of `COc1c2occc2c(CN(CCO)CCO)c2ccc(=O)oc12.Cl`, the Photosensitization in assay [6] was 339. In addition, in assay [1], the Photo-cross-linking of DNA worked out at 0.2. Also, the results for the Phototoxic effect in assay [2] and in assay [4] were 0.3 and 3, respectively. In assay [3], this compound yielded a DNA photo-crosslinking of 3. Besides, in assay [5], the DNA crosslinking came to 1.
Consider `Br.CCN(CC)CCCOc1c2occc2cc2ccc(=O)oc12`, for which, in assay [6], the Photosensitization is given as 357. In assay [1], this compound registered a Photo-cross-linking of DNA of 1.8. The Phototoxic effect in assay [2] came out at 150; in assay [4], 100. In assay [3], this compound displayed a DNA photo-crosslinking of 170. This compound had a DNA crosslinking in assay [5] of 190.
As to `CC[N+](CC)(CC)Cc1c2ccoc2c(OC)c2oc(=O)ccc12.[Cl-]`, the Photosensitization in assay [6] was determined as 133. In addition, the Photo-cross-linking of DNA in assay [1] came out at 0.05. Further, the Phototoxic effect in assay [2] came to 5; in assay [4], 3. Moreover, the DNA photo-crosslinking in assay [3] is recorded as 14. In assay [5], this compound came in with a DNA crosslinking of 8.

For the origin of these results see ChEMBL document CHEMBL1122909, “Psoralenamines. 3. Synthesis, pharmacological behavior, and DNA binding of 5-(aminomethyl)-8-methoxy-, 5-[[(3-aminopropyl)oxy]methyl]-, and 8-[(3-aminopropyl)oxy]psoralen derivatives” (1985).
